Assay results taken from ChEMBL document CHEMBL1143255, “Standard protecting groups create potent and selective kappa opioids: salvinorin B alkoxymethyl ethers” (Bioorg Med Chem, 2008).

Experiments:
[1] = target: T1, Kappa-type opioid receptor (Homo sapiens, UniProt P41145); experiment: Agonist activity at human kappa opioid receptor expressed in CHO cells assessed as stimulation of [35S]GTPgammaS binding relative to U50488H; format: functional, cell-based
How it was run: (§1)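 Potency and efficacy from [35S]GTPγS binding to membranes of CHO cells stably expressing human κ receptor; testing blinded to compound identity and molecular mass.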

Mu-type opioid receptor = Mu-type opioid receptor (Rattus norvegicus, UniProt P33535); experiment: Displacement of [3H]diprenorphine from rat mu opioid receptor expressed in CHO cells; format: cell-based
How it was run: (§2)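 Competitive inhibition of [3H]diprenorphine binding to membranes from CHO cells stably transfected with human κ, rat μ or mouse δ receptor; testing blinded to compound identity and molecular mass; mean of three independent experiments in duplicate.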

[2] = target: T1, Kappa-type opioid receptor; experiment: Displacement of [3H]diprenorphine from human kappa opioid receptor expressed in CHO cells; format: cell-based; how it was run: as §2
[3] = target: T1, Kappa-type opioid receptor; experiment: Agonist activity at human kappa opioid receptor expressed in CHO cells assessed as stimulation of [35S]GTPgammaS binding; format: functional, cell-based; how it was run: as §1
[4] = target: Delta-type opioid receptor (Mus musculus, UniProt P32300); experiment: Displacement of [3H]diprenorphine from mouse delta opioid receptor expressed in CHO cells; format: cell-based; how it was run: as §2
[5] = Selectivity for human kappa opioid receptor over mouse delta opioid receptor
[6] = Selectivity for human kappa opioid receptor over rat mu opioid receptor

T1 sequence (P41145 whole entry): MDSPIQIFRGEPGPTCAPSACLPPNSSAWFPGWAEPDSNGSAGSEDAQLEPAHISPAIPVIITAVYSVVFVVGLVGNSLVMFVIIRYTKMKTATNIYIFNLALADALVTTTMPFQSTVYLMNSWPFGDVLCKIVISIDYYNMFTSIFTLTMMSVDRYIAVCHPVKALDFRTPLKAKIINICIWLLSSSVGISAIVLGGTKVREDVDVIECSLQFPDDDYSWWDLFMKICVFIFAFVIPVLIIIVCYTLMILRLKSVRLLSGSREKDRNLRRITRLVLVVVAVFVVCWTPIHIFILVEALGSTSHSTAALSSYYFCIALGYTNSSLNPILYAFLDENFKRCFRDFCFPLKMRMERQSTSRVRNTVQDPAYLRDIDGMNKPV
Chain of Mu-type opioid receptor (P33535 whole entry): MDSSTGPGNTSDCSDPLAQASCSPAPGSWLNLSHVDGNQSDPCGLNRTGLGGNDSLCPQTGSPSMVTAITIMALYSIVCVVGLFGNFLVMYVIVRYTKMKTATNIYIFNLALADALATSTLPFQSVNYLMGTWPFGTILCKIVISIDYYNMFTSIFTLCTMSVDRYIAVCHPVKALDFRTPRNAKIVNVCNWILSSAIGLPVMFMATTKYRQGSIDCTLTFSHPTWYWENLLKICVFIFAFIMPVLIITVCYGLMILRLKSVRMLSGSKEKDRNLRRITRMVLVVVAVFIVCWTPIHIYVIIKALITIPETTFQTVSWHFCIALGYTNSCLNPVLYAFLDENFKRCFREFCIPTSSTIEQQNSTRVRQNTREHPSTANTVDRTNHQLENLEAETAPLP
Chain of Delta-type opioid receptor (P32300 whole entry): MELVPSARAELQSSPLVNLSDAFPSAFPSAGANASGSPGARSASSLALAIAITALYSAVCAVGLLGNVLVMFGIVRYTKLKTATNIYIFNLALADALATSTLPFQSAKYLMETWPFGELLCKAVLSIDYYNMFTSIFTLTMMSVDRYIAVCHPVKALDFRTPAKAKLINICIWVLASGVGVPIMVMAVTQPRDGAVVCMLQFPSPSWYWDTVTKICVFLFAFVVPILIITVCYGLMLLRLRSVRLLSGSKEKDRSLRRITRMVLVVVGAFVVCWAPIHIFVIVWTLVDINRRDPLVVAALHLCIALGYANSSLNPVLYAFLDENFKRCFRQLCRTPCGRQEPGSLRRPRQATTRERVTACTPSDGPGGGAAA

| Compound | Emax [1] [%] | Ki (Mu-type opioid receptor) [nM] | Ki [2] [nM] | EC50 [3] [nM] | Ki [4] [nM] | Selectivity ratio [5] | Selectivity ratio [6] | Ki (Mu-type opioid receptor; cho) [nM] | Ki ([4]; cho) [nM] |
| --- | --- | --- | --- | --- | --- | --- | --- | --- | --- |
| COC(=O)[C@@H]1C[C@H](OCOC(C)(C)C)C(=O)[C@H]2[C@@]1(C)CC[C@H]1C(=O)O[C@H](c3ccoc3)C[C@]21C | 81 | > 1000 | 35 | 108 | > 1000 |  |  |  |  |
| CCOCO[C@H]1C[C@@H](C(=O)OC)[C@]2(C)CC[C@H]3C(=O)O[C@H](c4ccoc4)C[C@]3(C)[C@H]2C1=O [SALVINORIN B ETHOXYMETHYL ETHER] | 81 | > 1000 | 0.32 | 0.14 | > 1000 | > 3000 | > 3000 |  |  |
| COC(=O)[C@@H]1C[C@H](OCOCC(F)(F)F)C(=O)[C@H]2[C@@]1(C)CC[C@H]1C(=O)O[C@H](c3ccoc3)C[C@]21C | 81 | > 1000 | 31 | 75 | > 1000 |  |  |  |  |
| COC(=O)[C@@H]1C[C@H](OCOC(C)C)C(=O)[C@H]2[C@@]1(C)CC[C@H]1C(=O)O[C@H](c3ccoc3)C[C@]21C [SALVINORIN B ISOPROPOXYMETHYL ETHER] | 81 | > 1000 | 1.6 | 4.2 | > 1000 |  |  |  |  |
| COC(=O)[C@@H]1C[C@H](OC2CCCCO2)C(=O)[C@H]2[C@@]1(C)CC[C@H]1C(=O)O[C@H](c3ccoc3)C[C@]21C (some centres undefined) | 81 | > 1000 | 4 | 2.8 | > 1000 |  |  |  |  |
| COC(=O)[C@@H]1C[C@H](OCSC)C(=O)[C@H]2[C@@]1(C)CC[C@H]1C(=O)O[C@H](c3ccoc3)C[C@]21C [SALVINORIN B METHYLTHIOMETHYL ETHER] | 81 | > 1000 | 13 | 31 | > 1000 |  |  |  |  |
| CCCCOCO[C@H]1C[C@@H](C(=O)OC)[C@]2(C)CC[C@H]3C(=O)O[C@H](c4ccoc4)C[C@]3(C)[C@H]2C1=O [SALVINORIN B BUTOXYMETHYL ETHER] | 81 | > 1000 | 5.3 | 20 | > 1000 |  |  |  |  |
| CCO[C@H]1C[C@@H](C(=O)OC)[C@]2(C)CC[C@H]3C(=O)O[C@H](c4ccoc4)C[C@]3(C)[C@H]2C1=O [DEOXY SALVINORIN A] |  |  |  | 18 |  |  |  |  |  |
| COC(=O)[C@@H]1C[C@H](OC(C)(C)OC)C(=O)[C@H]2[C@@]1(C)CC[C@H]1C(=O)O[C@H](c3ccoc3)C[C@]21C | 81 | > 1000 | 72 | 72 | > 1000 |  |  |  |  |
| COCCOCO[C@H]1C[C@@H](C(=O)OC)[C@]2(C)CC[C@H]3C(=O)O[C@H](c4ccoc4)C[C@]3(C)[C@H]2C1=O | 81 | > 1000 | 141 | 320 | > 1000 |  |  |  |  |
| CCOC(C)O[C@H]1C[C@@H](C(=O)OC)[C@]2(C)CC[C@H]3C(=O)O[C@H](c4ccoc4)C[C@]3(C)[C@H]2C1=O (some centres undefined) [listing 1 of 3 here] | 81 |  |  |  |  |  |  |  |  |
| CCCOCO[C@H]1C[C@@H](C(=O)OC)[C@]2(C)CC[C@H]3C(=O)O[C@H](c4ccoc4)C[C@]3(C)[C@H]2C1=O [SALVINORIN B PROPOXYMETHYL ETHER] | 81 | > 1000 | 2.2 | 5.2 | > 1000 |  |  |  |  |
| COC(=O)[C@@H]1C[C@H](OCF)C(=O)[C@H]2[C@@]1(C)CC[C@H]1C(=O)O[C@H](c3ccoc3)C[C@]21C [SALVINORIN B FLUOROMETHYL ETHER] | 81 | > 1000 | 50 | 26 | > 1000 |  |  |  |  |
| CCOC(C)O[C@H]1C[C@@H](C(=O)OC)[C@]2(C)CC[C@H]3C(=O)O[C@H](c4ccoc4)C[C@]3(C)[C@H]2C1=O (some centres undefined) [listing 2 of 3 here] |  |  |  |  |  |  |  | > 1000 | > 1000 |
| COC(=O)[C@@H]1C[C@H](OCOCC[Si](C)(C)C)C(=O)[C@H]2[C@@]1(C)CC[C@H]1C(=O)O[C@H](c3ccoc3)C[C@]21C | 81 | > 1000 | > 1000 | 1660 | > 1000 |  |  |  |  |
| COC(=O)[C@@H]1C[C@H](OCOCc2ccccc2)C(=O)[C@H]2[C@@]1(C)CC[C@H]1C(=O)O[C@H](c3ccoc3)C[C@]21C [SALVINORIN B BENZYLOXYMETHYL ETHER] | 81 | > 1000 | 147 | 274 | > 1000 |  |  |  |  |
| COC(=O)[C@@H]1C[C@H](OCOCCF)C(=O)[C@H]2[C@@]1(C)CC[C@H]1C(=O)O[C@H](c3ccoc3)C[C@]21C | 81 | > 1000 | 1.9 | 3.8 | > 1000 |  | > 500 |  |  |
| CCOC(C)O[C@H]1C[C@@H](C(=O)OC)[C@]2(C)CC[C@H]3C(=O)O[C@H](c4ccoc4)C[C@]3(C)[C@H]2C1=O (some centres undefined) [listing 3 of 3 here] |  | > 1000 |  |  | > 1000 |  |  |  |  |
